Results as given in the EternaBench riboswitch data.

Tested on: MS2 coat protein
Experiment: apparent Kd, MS2 coat protein; higher = weaker binding; RNA-MaP array; FMN 200 µM where present
Outline: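 The apparent Kd is the median of filtered binding-curve fits, one per cluster, to green signal normalised to red-channel RNA signal and control-cluster median Fmax. The clusters were on Illumina sequencing chips, and stalled E. coli RNA polymerase had transcribed the designs on them. Titration used SNAP-549-labelled MS2 coat protein from 0.7 or 1.5 nM, doubling to 3 µM, without and then with constant ligand, in 100 mM Tris-HCl pH 7.5, 80 mM KCl, 4 mM MgCl2, BSA, DTT, yeast tRNA and Tween-20.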

[1] = designed as: OFF switch for flavin mononucleotide, no ligand
[2] = ligand present: flavin mononucleotide, designed as: OFF switch for flavin mononucleotide
[3] = designed as: ON switch for flavin mononucleotide, no ligand
[4] = ligand present: flavin mononucleotide, designed as: ON switch for flavin mononucleotide

“AAUCCACAUGAGGAUCACCCAUGUCAGGAUAUGAACGGUCUGGCACCGUGGGUUCCUGUUGACCGUCAGAAGGGACAAGGGCCC” was tested, and the “apparent Kd” value [1] was 5.69 nM and the “apparent Kd” value [2] was 7.72 nM.

With “CCAGCGUAUGUGAGGAUAUGCUGGUCCUUGGAUCAGCAGAAGGCACAUGAGGAUCACCCAUGUGGAAACGUUGG” the “apparent Kd” value [1] was 18.7 nM and the “apparent Kd” value [2] was 63.5 nM.

In the case of “CCGGAAACGGGUAGCUGUACAUGAGGAUCACCCAUGUGAUCAUAGGAUAUGGAUCCUAAUUGGAUCCAGAAGGAUGUCAGCUAC”, the “apparent Kd” value [3] is reported as 163 nM and the “apparent Kd” value [4] is reported as 580 nM.

With “CGGAACAUGAGGAUCACCCAUGUAGCUACUUAAAGGUGCUACAGAAGGGACAUUGCGCGUCAUGGUCAGGAUAUGUAGGGCUGA” the “apparent Kd” value [3] was 379 nM and the “apparent Kd” value [4] was 108 nM.

For “UUUAUGUAAGGAUAUGCGGGCGGGCGUGUUUAUGUUUGUUUGUAGAAGGUACAUGAGGAUCACCCAUGUAGUGG”, the “apparent Kd” value [1] was 90.1 nM and the “apparent Kd” value [2] was 172 nM.

For “GGAUAGGACAGAGGAUAUACGUGCUAGAGAUACUAGCAAAAUUUCCUCACAUGAGGAUCACCCAUGUAGAAGGCUGUCUUAUCG”, the “apparent Kd” value [1] was 16 nM and the “apparent Kd” value [2] was 191 nM.

In the case of “UUGUUAUGUGUAGGAUAUGCAUAUUAUUAUUAUGCAGAAGGACAUGAGGAUCACCCAUGUGUAUUAUUAUUAUAUAUUAUAUAU”, the “apparent Kd” value [1] is reported as 23.9 nM and the “apparent Kd” value [2] is reported as 35.9 nM.

In the case of “GCAGAGCCUGACAUGAGGAUCACCCAUGUUAGAUUGUUAUGUCAGGAUAUUGUCUAGCAACUAGACAAGAAGGGAUGCUCUGCG”, the “apparent Kd” value [3] is reported as 341 nM and the “apparent Kd” value [4] is reported as 27.8 nM.

With “GUAGCAUACCGAGGAUAUUCAUACCGGAAACGGACAUGAGGAUCACCCAUGUGGCGAAAGCCUUGGGAGAAGGCGGUAUGCUAC” the “apparent Kd” value [3] was 638 nM and the “apparent Kd” value [4] was 22.8 nM.

In the case of “GGCUGGCAGCUAGGAUAUGGGCGGUCACAUGAGGAUCACCCAUGUCAACAUCAAAACCAGAUUAACCAGAAGGAGCUGCGGAUU”, the “apparent Kd” value [3] is reported as 32.7 nM and the “apparent Kd” value [4] is reported as 502 nM.

“UAGUGGCAAGGAUAUACAGAGGAGAGGAUUGCAAGAGGUGGACAUGAGGAUCACCCAUGUAGAAGGUGCAGAGA” was tested, and the “apparent Kd” value [1] was 239 nM and the “apparent Kd” value [2] was 281 nM.

In the case of “AAAGAGCGAGGAUAUACGUAUCGGUGCGGCCCGCCGAUGUGACAUGAGGAUCACCCAUGUAGAAGGCGCAGAAA”, the “apparent Kd” value [1] is reported as 26.2 nM and the “apparent Kd” value [2] is reported as 33 nM.

“UUCUUGUGAGGAUAUCAGUAGUAAAUAAAUAAAAUUACUACUGAGAAGGCACAUGAGGAUCACCCAUGUUCCUU” was tested, and the “apparent Kd” value [1] was 14.6 nM and the “apparent Kd” value [2] was 32.9 nM.

In the case of “GACAGCGACACAGGAUAUGUCAAUUUUACAUGAGGAUCACCCAUGUCCGAAGCAGAAGGGUGAUCGCGCGCAAACUAAGCCAUG”, the “apparent Kd” value [3] is reported as 80.5 nM and the “apparent Kd” value [4] is reported as 70.5 nM.

For “CUGUAGUCAGGAUAUACAUGAGGAUCACCCAUGUAAAAUUUUAAUUUAAUUUGAAGGUGUAGAAGGGACCAGUU”, the “apparent Kd” value [1] was 34.3 nM and the “apparent Kd” value [2] was 32.9 nM.

For “CCAGGCUGUGUGAGGAUAUGCUGGUCCUUGGAUCAGCAGAAGGCACAUGAGGAUCACCCAUGUGAAGAGCUUGG”, the “apparent Kd” value [1] was 16.4 nM and the “apparent Kd” value [2] was 65 nM.

For “UUUAUUUAGGCAGGAUAUACAUGUAUAUAUAUUUCUUUAUAUAUUAUUACAUGAGGAUCACCCAUGUAGAAGGGCCUUAUUAUA”, the “apparent Kd” value [1] was 69.3 nM and the “apparent Kd” value [2] was 88.9 nM.

In the case of “UUAUUAAAUGUAGGAUAUGCAUAUUAUUAUUAUGCAGAAGGACAUGAGGAUCACCCAUGUAUAUUAUUAUUAUUUAUUAUAUAU”, the “apparent Kd” value [1] is reported as 44.8 nM and the “apparent Kd” value [2] is reported as 65.6 nM.

“AUUAUUUACAUAGGAUAUUGUUACAUGAGGAUCACCCAUGUUUUCAUGGUAUUAAUAUAUUAUUUCAAGAAGGAUGUUGUUACA” was tested, and the “apparent Kd” value [3] was 32.2 nM and the “apparent Kd” value [4] was 19.6 nM.

For “UAGGACUACGUAGGAUAUGUAGUUGAUUUCUACAUGAGGAUCACCCAUGUUUGCAUUUUAUUAGGACAGAAGGACGUGGUAAAU”, the “apparent Kd” value [3] was 16.1 nM and the “apparent Kd” value [4] was 7.36 nM.

“AUCCUGCGAGGAUAUACAUAGUGACGUCUGUUUGGUCUUAAACAUGAGGAUCACCCAUGUAGAAGGUGCGUCAC” was tested, and the “apparent Kd” value [1] was 15.8 nM and the “apparent Kd” value [2] was 19.5 nM.

“ACAAAUCGAGGAUAUACAUGAGGAUCACCCAUGUGGAGUCCACUGCGCGGUUCUCAGCGUAGAAGGCGAAAACA” was tested, and the “apparent Kd” value [1] was 46.3 nM and the “apparent Kd” value [2] was 89.8 nM.

In the case of “GGUCGUCACAUUAACAUGAGGAUCACCCAUGUAAAAUAACAUGAGGAUAUGCAUCCUAAUUGGAUGCAGAAGGCAUGGACGACC”, the “apparent Kd” value [3] is reported as 7.86 nM and the “apparent Kd” value [4] is reported as 6.02 nM.

With “CUCACGUUAGUAGGAUAUCCGACAUGAGGAUCACCCAUGUCACUGCGUCGCUAAGGUAGAUGCAAGGAGAAGGGCUGAUAAAUA” the “apparent Kd” value [3] was 259 nM and the “apparent Kd” value [4] was 124 nM.

“UUGGACGUAGUAGGAUAUGUAGGAUAUUCCUACAUGAGGAUCACCCAUGUUGACAUGGAAGAAGGACAGAAGGACGAUGUCCAU” was tested, and the “apparent Kd” value [3] was 405 nM and the “apparent Kd” value [4] was 5.06 nM.

In the case of “UUGGACCUAGGAUAUACAUGAGGAUCACCCAUGUUGGCGCACGCCCACCUGGACCCGAGUAGAAGGAGGAAAAU”, the “apparent Kd” value [1] is reported as 26.1 nM and the “apparent Kd” value [2] is reported as 78.4 nM.

In the case of “CUUCUCAGAGUCAGGAUAUAGUCGAAAGGGCUAGACUAGAAGGGACAUGAGGAUCACCCAUGUAAAAUAUCAAA”, the “apparent Kd” value [1] is reported as 19.2 nM and the “apparent Kd” value [2] is reported as 29.8 nM.

With “GACUGCCGAGGAUAUACAUGAGGAUCACCCAUGUGCUUCAGCAUCGAAAGAUGCAUGGGUAGAAGGCGGUAGUC” the “apparent Kd” value [1] was 27.4 nM and the “apparent Kd” value [2] was 72 nM.

With “GGUGGACAUGAGGAUCACCCAUGUGAGGAUAUCGGCCGGUUCGUGGUGGCUGGCUUCUCGAGAAGGCGCAUAGU” the “apparent Kd” value [1] was 55.8 nM and the “apparent Kd” value [2] was 65.7 nM.

For “GUGACGAAUGUAGGAUAUGCUGAGGAUAACUCAGCAGAAGGACAUGAGGAUCACCCAUGUACUAAUAGUGAUAAUAAACGUCAC”, the “apparent Kd” value [1] was 14.8 nM and the “apparent Kd” value [2] was 82.5 nM.

With “GUAGCAACAUGAGGAUCACCCAUGUAGGAUAUCGCUAUUGUAAUCAUGAAACAUGAUUACAAUAGCGAGAAGGACAUUGGCUAC” the “apparent Kd” value [1] was 7.06 nM and the “apparent Kd” value [2] was 10.8 nM.

With “CCUCCACAUGAGGAUCACCCAUGUCAGGAUAUCGCGCGCGCGUUUUCGGUCUUUCGCGCGAGAAGGGACGACUG” the “apparent Kd” value [1] was 34.4 nM and the “apparent Kd” value [2] was 54.5 nM.

“GCGACGAAAGUCGAACGAUGUAGCAGAAGGACAUGAGGAUCACCCAUGUCAGCUGUAACAGCCAUGUAGGAUAUGCUACAUCGA” was tested, and the “apparent Kd” value [1] was 4.26 nM and the “apparent Kd” value [2] was 5.11 nM.

In the case of “AAAAAAAAAAGACAGGAUAUCCAAAAAAAAACAUGAGGAUCACCCAUGUAAAAAAAAAAAAAGUGGGAGAAGGGUCAAAAAAAAAA”, the “apparent Kd” value [3] is reported as 57.7 nM and the “apparent Kd” value [4] is reported as 23.2 nM.

For “GGCGUUGAAGGAUAUUGAUAUCCGGACAUGAGGAUCACCCAUGUGAGACAUACUUAUAUGCGAGAAGGUCAGGCCC”, the “apparent Kd” value [1] was 160 nM and the “apparent Kd” value [2] was 139 nM.

For “AUGUUGCGAGGAUAUAUUUAAUGGAUGAUAUUUAUUAGGGAACAUGAGGAUCACCCAUGUAGAAGGUGCAUAAC”, the “apparent Kd” value [1] was 63.7 nM and the “apparent Kd” value [2] was 87 nM.

In the case of “GGUCUGACAUAAGGAUAUGCUCAGGAUAACUGAGCAGAAGGUAUGUGAAAACAUGAGGAUCACCCAUGUGAUCAAUACAGACCA”, the “apparent Kd” value [3] is reported as 18.8 nM and the “apparent Kd” value [4] is reported as 19.5 nM.

“AUCAGCUCGUCAGGAUAUACGUCACUGCGUCAGCAGUGUGGUAAGAUUACAUGAGGAUCACCCAUGUAGAAGGGACGAGCUGAU” was tested, and the “apparent Kd” value [1] was 6.38 nM and the “apparent Kd” value [2] was 8.59 nM.

“AUACAUGAGGAUCACCCAUGUUACUUGGUCUUGAUAUUACGUAGAAGGAUGAUAUUAUUAUUAGCAUAGGAUAUACAAUUUGUA” was tested, and the “apparent Kd” value [1] was 17 nM and the “apparent Kd” value [2] was 12.8 nM.

For “GCUGCAUAGGCAGGAUAUGCAAUAAUUCGAAUAAAAUAUAACGAAUUAACAUGAGGAUCACCCAUGUAGAAGGGCCUGUGCAGU”, the “apparent Kd” value [1] was 18.4 nM and the “apparent Kd” value [2] was 16 nM.

For “GUCCUCUCUGAGGAUAUUAUCUGGUCCGAUUGAUAAGAAGGCAGUACAUGAGGAUCACCCAUGUGGGUCGUCUG”, the “apparent Kd” value [1] was 53.5 nM and the “apparent Kd” value [2] was 77.7 nM.

“GUGUACAGAGGAUAUACUGGAGCUAGGAAACUAGCAACCUCACAUGAGGAUCACCCAUGUAGAAGGCUGUACAC” was tested, and the “apparent Kd” value [1] was 402 nM and the “apparent Kd” value [2] was 25.8 nM.

For “AGUGCCCGAGCAGGAUAUCAAUGGUGGUCUGUACGCUGUAAAUUCAACAUGAGGAUCACCCAUGUUGAGAAGGGUUACGGCGCA”, the “apparent Kd” value [1] was 8.86 nM and the “apparent Kd” value [2] was 23.9 nM.

“GUGAAACAUGAGGAUCACCCAUGUGAGGAUAUGUUUUAGUACUGCUGACAGUACAUCUAUAGAAGGCACAAAGG” was tested, and the “apparent Kd” value [1] was 26.8 nM and the “apparent Kd” value [2] was 29.9 nM.

For “CCGGAAACGGGUAGCUGUACAUGAGGAUCACCCAUGUGAUCAUAGGAUAUGGAUGGUAAUUCCAUCCAGAAGGAUGUCAGCUAC”, the “apparent Kd” value [3] was 216 nM and the “apparent Kd” value [4] was 715 nM.

“UGUCGGAGCAGAGGAUAUUACAUGAGGAUCACCCAUGUAUUAAAUGGAAGCUGGAAACAGCAAUGUAAGAAGGCUGCUCCGACA” was tested, and the “apparent Kd” value [1] was 59.2 nM and the “apparent Kd” value [2] was 311 nM.

With “AAACCGUGUGGAGGAUAUGCAGUUGAGGUGAGGUGGCAACUCUAUACGACAGCAGAAGGCCACAUGAGGAUCACCCAUGUAGGU” the “apparent Kd” value [1] was 251 nM and the “apparent Kd” value [2] was 73.6 nM.

With “GGUGGAAGCACAGGAUAUGUUGAUUUUAUGGUGUUACAUGAGGAUCACCCAUGUCCGCGAUUCUAACAGAAGGGUGCAUGGAUG” the “apparent Kd” value [3] was 543 nM and the “apparent Kd” value [4] was 59.9 nM.
